Bioassay records deposited in PubChem BioAssay by several laboratories.
Most compounds without a hit are left out; they make up all but 2.3% or so of the library.
GPR7 antagonist: GPR7 receptor antagonists, primary screen, cell-based, fluorescence, single concentration; Neuropeptides B/W receptor type 1 (Homo sapiens), P48145; GPR7-expressing cells, fluorescence antagonist assay; inhibition, % at 4.4 µM; 290,000 compounds, 1.1% hits; AID 1861, 2009; in the data active means inhibition above about 16%, passing the limit was not always enough;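 further: cells stimulated with the agonist NPW; 0% = agonist with vehicle and 100% = vehicle without agonist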
HCV core dimer: inhibitors of HCV core protein dimerization, primary screen, biochemical, TR-FRET, high-throughput; inhibition, % at 5 µM; TR-FRET GST/Flag-core106 dimerization, 1536-well; 300,000 compounds, 0.33% hits; AID 1899, 2009;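 active means inhibition above the mean of all tested compounds plus 3 SD, set per screening campaign, cut at about 45% in these data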
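assay system = GST-tagged and Flag-tagged HCV core protein residues 1-106 | controls = unlabelled core106 and no-GST-core106 wells | incubation = compound-protein-antibody incubation 4 h at 22.5 °C | probe or stimulus = Eu donor and XL665 acceptor anti-tag antibodies | read-out = % inhibition based on acceptor/donor emission ratio | signal = TR-FRET 671 and 617 nm emission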
ZTA DNA inh: counter-screen for EBNA-1 inhibitors: inhibitors of Epstein-Barr virus ZTA; AID 2234; inhibition, % at 11 µM; 320,000 compounds, 0.15% hits; P03206; ZTA-DNA binding, fluorescence polarization; in the data active means inhibition above about 33%
Target sequence (P03206 whole entry, looked up): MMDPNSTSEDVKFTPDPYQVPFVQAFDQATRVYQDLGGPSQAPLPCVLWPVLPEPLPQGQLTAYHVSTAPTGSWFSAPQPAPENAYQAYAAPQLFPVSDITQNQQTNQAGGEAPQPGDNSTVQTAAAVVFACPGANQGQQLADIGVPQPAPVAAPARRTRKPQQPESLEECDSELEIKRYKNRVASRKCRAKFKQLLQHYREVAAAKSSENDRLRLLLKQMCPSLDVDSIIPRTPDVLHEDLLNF
EBV gp42 block: Epstein-Barr virus gp42 inhibitors, primary screen, biochemical, uHTS, fluorescence polarization | Glycoprotein 42 (Epstein-Barr virus (strain AG876)), Q1HVG2 | Fluorescence polarization binding assay, mP read-out | inhibition, % (tested at 21.74 µM) | 220,000 compounds, 0.42% hits | AID 1085, 2008; in the data active means inhibition above about 50%
Target sequence (Q1HVG2 whole entry, looked up): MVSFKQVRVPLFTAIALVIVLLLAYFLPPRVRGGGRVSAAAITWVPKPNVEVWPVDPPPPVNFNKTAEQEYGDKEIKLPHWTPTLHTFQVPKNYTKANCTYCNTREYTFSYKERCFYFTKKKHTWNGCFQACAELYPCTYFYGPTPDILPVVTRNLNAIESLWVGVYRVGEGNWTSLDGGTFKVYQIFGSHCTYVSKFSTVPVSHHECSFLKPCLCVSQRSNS
NS3 helicase inh: inhibitors of HCV NS3 helicase, primary screen, biochemical, Cy5 molecular beacon fluorescence; inhibition, % at 10.9 µM; NS3 helicase DNA unwinding; 290,000 compounds, 0.56% hits;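 active means inhibition above the mean of all tested compounds plus 3 SD, set per campaign, cut at about 35% in these data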;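 further: 0% = DMSO wells and 100% = thioflavine S control wells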
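Test system: hepatitis C virus NS3 helicase domain fragment enzyme. Also added: annealed dual-labelled DNA beacon duplex, ATP-started. Timing: 60 min unwinding reaction at 25 °C after ATP addition. Technique: Cy5 fluorescence. Measure: % inhibition of unwinding.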
EBNA-1 inhibitor: EBNA-1 DNA-binding inhibitors, primary screen, biochemical, fluorescence polarization | inhibition, % at 14.8 µM | 300,000 compounds, 0.34% hits; in the data active means inhibition above about 28%
GPR7 antag conf: GPR7 receptor antagonists, confirmation, cell-based, fluorescence, single concentration | shares compounds with GPR7 antagonist | GPR7-expressing cells, calcium fluorescence antagonist mode | inhibition, % at 4.4 µM | 2,400 compounds, 52% hits; in the data active means inhibition above about 24%;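 further: stimulated with the GPR7 agonist NPW; 0% = agonist plus vehicle and 100% = vehicle alone without agonist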
MCHR1 antagonist: MCHR1 antagonists in cells, counter-screen for GPR7 antagonist project, cell-based, fluorescence, human; shares compounds with GPR7 antagonist; MCHR1-expressing cells, fluorescence antagonist assay; inhibition, % at 4.4 µM; 2,400 compounds, 62% hits; AID 2148, 2009; in the data active means inhibition above about 22%;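 further: 0% = vehicle with agonist and 100% = vehicle without agonist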
The depositor's hits bear a star; nt = no result shown.

SMILES	GPR7 antagonist	HCV core dimer	ZTA DNA inh	EBV gp42 block	NS3 helicase inh	EBNA-1 inhibitor	GPR7 antag conf	MCHR1 antagonist
Cc1ccc(Nc2nc(N)nc(CSc3ncccn3)n2)cc1	-3.1	-1.9	-0.3	-26.1	3.5	0.3	nt	nt
COc1cccc(N2CCN(c3ccc([N+](=O)[O-])cn3)CC2)c1	41.3*	3.6	-8.1	nt	11.1	6.7	40.2*	72.0*
N#CCCn1cc(/C=N/O)c(-c2ccc(-c3ccccc3)cc2)n1	27.2*	1.6	3.2	3.3	-10.2	-8.1	30.6*	41.9*
O=C(Nc1ccc(N2CCN(c3ncccc3C(F)(F)F)CC2)nc1)c1cccs1	21.3*	-1.7	-8.0	-7.9	5.5	1.1	35.3*	80.5*
O=C(Nc1ccsc1C(=O)O)c1ccc(Cl)cc1	46.0*	6.8	8.3	nt	8.0	-13.4	3.2	5.2
CC(=O)N1CCN(c2ccc(NC(=O)c3ccc([N+](=O)[O-])cc3Cl)cc2)CC1	-13.7	1.1	-1.0	nt	-8.8	4.5	nt	nt
Cc1cccc(OCC(=O)Nc2ccc3c(c2)C(=O)NC3=O)c1	12.3	-0.4	-2.2	nt	-2.7	2.6	nt	nt
N#CCCn1cc(C=C(C#N)C#N)c(-c2ccc(Cl)cc2)n1	31.7*	9.6	8.1	-9.0	-5.1	-11.8	12.0	2.0
Cc1cc(Nc2ccc(Cl)cc2)nc(NCc2ccccc2)n1	4.5	-8.8	12.6	33.2	-67.7	-0.4	nt	nt
COc1cccc(C(=O)c2cn(CC(=O)NCc3ccco3)c3nc(C)ccc3c2=O)c1	-6.5	22.5	5.8	nt	9.9	2.7	nt	nt
COC(=O)C/C=C/[C@@H](C)[C@@H](/C=N/OCC[C@@H]1C=C[C@H](OC(C)=O)[C@@H](COC(C)=O)O1)NS(=O)(=O)c1ccc(C)cc1	-0.9	-9.1	-15.2	-12.4	-4.9	3.2	nt	nt
Cc1nc(Nc2ccccc2C(F)(F)F)sc1C(=O)N(C)C	3.4	-0.7	24.6	0.7	-4.1	-2.3	nt	nt
O=C(c1ccccn1)N1CC=C(c2ccccc2)CC1	12.0	nt	nt	3.4	2.6	nt	nt	nt
COC(=O)c1ccccc1NC1=C/C(=N\S(=O)(=O)c2ccc(C(=O)O)cc2)c2ccccc2C1=O	-19.5	23.1	2.8	nt	-17.8	-10.0	nt	nt
COCC(=O)N1CCc2ccc(NC(=O)c3ccc(C(F)(F)F)cc3)cc2C1	-13.9	-2.4	-13.2	nt	-9.4	-11.5	nt	nt
COc1cc(CNc2ccccc2Oc2cc(=O)n(C)c(=O)n2C)cc(OC)c1OC	37.0*	-10.0	-4.7	-9.6	-5.6	-7.3	24.9*	24.4*
COc1cc(C(=O)N/N=C/c2sccc2C)cc(OC)c1OC	28.2*	nt	nt	-1.8	-0.5	nt	29.2*	30.8*
CCCCC(O)(CCCC)C(=O)NN(C(=O)OC)c1ccc(C)cc1	23.3*	1.0	-3.5	-26.4	21.4	-3.6	8.7	10.0
CCCOc1ccc(-c2csc(N)n2)cc1[N+](=O)[O-]	26.9*	2.8	19.8	-12.5	0.1	1.0	13.1	26.5*
COc1ccc(CN2CCNC(=O)C2CC(=O)NC2CCCCCCC2)cc1C (centres undefined)	-9.2	3.9	6.8	nt	-22.8	1.6	nt	nt
COc1ccc(NC(=O)c2cccc(S(=O)(=O)N3CCN(C)CC3)c2)c(OC)c1	-12.6	10.2	-7.7	nt	-9.1	-8.1	nt	nt
CCC(=O)Nc1nnc(SCC(=O)NC2CCCC2)s1	-19.4	-1.6	2.0	nt	-2.2	-7.1	nt	nt
COc1ccc(-c2c(C)c3cc(O)ccc3oc2=O)cc1OC	25.5*	6.3	11.1	nt	29.1	-3.6	2.7	-5.8
CCS(=O)(=O)c1ncc(Cl)c(C(=O)Nc2ccc(S(=O)(=O)N3CCCC(C)C3)cc2)n1 (centres undefined)	59.4*	12.6	-0.2	nt	-30.3	-5.6	86.0*	97.2*
Cc1c(Cl)sn(-c2ccc(Cl)cc2)c1=O	24.8*	nt	nt	-21.7	14.2	nt	73.2*	90.6*
SMILES	GPR7 antagonist	HCV core dimer	ZTA DNA inh	EBV gp42 block	NS3 helicase inh	EBNA-1 inhibitor	GPR7 antag conf	MCHR1 antagonist
Cc1nn(C)c(C)c1N1C(=O)c2cccc3c(N)ccc(c23)C1=O	21.6*	-6.3	4.7	168.9*	-2.8	9.2	26.1*	37.6*
CC1=CC(=O)c2ccccc2C1=O	-14.8	-9.4	2.7	-7.1	15.7	2.7	nt	nt
CS(=O)(=O)N(CC(=O)N1CCN(Cc2ccc3c(c2)OCO3)CC1)Cc1ccc(Cl)cc1	24.8*	1.7	15.4	4.9	-2.3	13.8	38.4*	55.9*
OCc1ccccc1N=c1ssnc1Cl	31.1*	6.5	2.2	-14.8	-10.4	-5.8	3.6	17.5
COc1cc(C2C3CN(C)CC=C3C(C#N)=C(N)C2(C#N)C#N)ccc1OC(C)C (centres undefined)	13.4	-2.6	15.2	10.3	-6.4	-2.5	nt	nt
O=C(CSc1nnc(CNC(=O)c2c(F)cccc2F)o1)NCc1ccco1	11.6	6.7	0.8	nt	5.1	-1.2	nt	nt
COc1ccc(N2CCN(c3oc(COc4ccc(Cl)cc4Cl)nc3C#N)CC2)cc1	40.7*	10.5	10.4	0.7	-6.4	3.5	53.8*	34.9*
O=C(c1cnccn1)N(Cc1cccs1)C1(C(=O)NC2CCCC2)CCCCC1	26.3*	1.2	-2.1	-5.1	10.8	-0.5	37.2*	21.2
O=C(c1ccccn1)N(Cc1cccs1)C1(C(=O)NC2CCCCC2)CCCCC1	3.0	-0.3	10.0	-6.0	0.7	2.4	nt	nt
CCN(CC)C(=O)CSc1nc2cc3c(cc2c(=O)n1Cc1ccc(OC)cc1)OCO3	-10.4	8.7	-4.2	-21.3	12.1	-3.3	nt	nt
CCOCCCNC(=O)c1cn(C)c2ccc(S(=O)(=O)N3CCCC3)cc2c1=O	-14.4	-1.1	1.7	nt	-4.3	-5.2	nt	nt
COc1ccc(CC(=O)N/N=C(\C)c2cccs2)cc1	30.8*	-1.4	-4.1	nt	13.1	-11.1	-5.6	4.1
CCOCCCn1c(=N)c(C(=O)NCc2ccc3c(c2)OCO3)cc2c(=O)n3ccccc3nc21	22.1*	nt	nt	10.9	-3.5	nt	29.3*	19.3
COC(=O)Cc1c(C)c2ccc(OCC(=O)NC3CCS(=O)(=O)C3)cc2oc1=O (centres undefined)	-4.7	0.0	4.3	nt	1.5	-2.8	nt	nt
